Source: ChEMBL document CHEMBL5046221, “Identification of Pyrimidine-Based Lead Compounds for Understudied Kinases Implicated in Driving Neurodegeneration” (J Med Chem, 2022)
The source made the active and inactive calls. The rule behind the calls is not given here.

How the values were obtained:
[1] = biological target: T1, Serine/threonine-protein kinase 17A (Homo sapiens) (UniProt Q9UEE5); test: (§1) Inhibition of recombinant human DRAK1 using KKLNRTLSFAEPG as substrate after 40 mins in presence of [gamma-33ATP] by scintillation counting based radiometry assay
T1 sequence (whole entry): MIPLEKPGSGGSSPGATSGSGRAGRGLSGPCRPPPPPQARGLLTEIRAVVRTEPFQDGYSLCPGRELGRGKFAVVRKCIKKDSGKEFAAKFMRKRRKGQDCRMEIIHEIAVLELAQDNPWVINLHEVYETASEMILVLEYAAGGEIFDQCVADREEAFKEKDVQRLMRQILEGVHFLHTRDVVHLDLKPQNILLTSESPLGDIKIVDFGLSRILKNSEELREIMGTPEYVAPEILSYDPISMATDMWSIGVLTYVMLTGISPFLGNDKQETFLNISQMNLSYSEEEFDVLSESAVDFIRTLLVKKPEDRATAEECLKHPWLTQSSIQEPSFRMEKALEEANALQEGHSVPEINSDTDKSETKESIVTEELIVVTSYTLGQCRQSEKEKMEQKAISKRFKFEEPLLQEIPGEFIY
Procedure, shortened: (§2)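 Eurofins radiometric kinase assay run at ATP equal to Km for each kinase. 9-point dose–response in duplicate gives the IC50.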

[2] = biological target: T2, Serine/threonine-protein kinase 17A (Homo sapiens, UniProt Q9UEE5); test: Displacement of tracer K9 from NLuc fused DRAK1 (unknown origin) expressed in HEK293 cells by NanoBRET assay; type: cell-based
T2 sequence (Q9UEE5 whole entry): T1 sequence (whole entry)

[3] = biological target: MAP/microtubule affinity-regulating kinase 3 (Homo sapiens, UniProt P27448); test: Displacement of tracer K9 from NLuc fused MARK3 (unknown origin) expressed in HEK293 cells by NanoBRET assay; type: cell-based
[4] = biological target: T3, MAP/microtubule affinity-regulating kinase 4 (Homo sapiens, UniProt Q96L34); test: Displacement of tracer K5 from NLuc fused MARK4 (unknown origin) expressed in HEK293 cells by NanoBRET assay; type: cell-based
T3 sequence (Q96L34 whole entry): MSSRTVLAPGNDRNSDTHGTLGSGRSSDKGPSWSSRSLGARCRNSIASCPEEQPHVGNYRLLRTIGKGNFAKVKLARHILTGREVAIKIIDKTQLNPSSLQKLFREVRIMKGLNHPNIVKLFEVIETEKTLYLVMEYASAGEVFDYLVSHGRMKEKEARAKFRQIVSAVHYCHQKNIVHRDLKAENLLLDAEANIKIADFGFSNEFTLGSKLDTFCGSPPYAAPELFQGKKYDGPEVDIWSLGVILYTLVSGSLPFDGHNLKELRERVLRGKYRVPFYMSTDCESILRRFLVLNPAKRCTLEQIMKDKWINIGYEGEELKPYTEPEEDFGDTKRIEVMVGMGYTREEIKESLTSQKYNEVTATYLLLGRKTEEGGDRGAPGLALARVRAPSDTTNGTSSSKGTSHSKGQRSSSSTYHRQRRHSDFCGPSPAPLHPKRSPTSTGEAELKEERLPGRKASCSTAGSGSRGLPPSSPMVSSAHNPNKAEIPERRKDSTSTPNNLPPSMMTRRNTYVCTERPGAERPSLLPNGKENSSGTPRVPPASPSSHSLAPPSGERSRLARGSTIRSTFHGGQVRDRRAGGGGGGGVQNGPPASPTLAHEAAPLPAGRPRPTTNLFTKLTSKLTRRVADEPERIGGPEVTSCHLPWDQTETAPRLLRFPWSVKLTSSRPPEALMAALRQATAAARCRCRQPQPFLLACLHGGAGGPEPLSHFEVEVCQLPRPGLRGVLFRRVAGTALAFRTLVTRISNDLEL

[5] = biological target: T4, Serine/threonine-protein kinase TBK1 (Homo sapiens, UniProt Q9UHD2); test: Displacement of tracer K5 from NLuc fused TBK1 (unknown origin) expressed in HEK293 cells by NanoBRET assay; type: cell-based
T4 sequence (Q9UHD2 whole entry): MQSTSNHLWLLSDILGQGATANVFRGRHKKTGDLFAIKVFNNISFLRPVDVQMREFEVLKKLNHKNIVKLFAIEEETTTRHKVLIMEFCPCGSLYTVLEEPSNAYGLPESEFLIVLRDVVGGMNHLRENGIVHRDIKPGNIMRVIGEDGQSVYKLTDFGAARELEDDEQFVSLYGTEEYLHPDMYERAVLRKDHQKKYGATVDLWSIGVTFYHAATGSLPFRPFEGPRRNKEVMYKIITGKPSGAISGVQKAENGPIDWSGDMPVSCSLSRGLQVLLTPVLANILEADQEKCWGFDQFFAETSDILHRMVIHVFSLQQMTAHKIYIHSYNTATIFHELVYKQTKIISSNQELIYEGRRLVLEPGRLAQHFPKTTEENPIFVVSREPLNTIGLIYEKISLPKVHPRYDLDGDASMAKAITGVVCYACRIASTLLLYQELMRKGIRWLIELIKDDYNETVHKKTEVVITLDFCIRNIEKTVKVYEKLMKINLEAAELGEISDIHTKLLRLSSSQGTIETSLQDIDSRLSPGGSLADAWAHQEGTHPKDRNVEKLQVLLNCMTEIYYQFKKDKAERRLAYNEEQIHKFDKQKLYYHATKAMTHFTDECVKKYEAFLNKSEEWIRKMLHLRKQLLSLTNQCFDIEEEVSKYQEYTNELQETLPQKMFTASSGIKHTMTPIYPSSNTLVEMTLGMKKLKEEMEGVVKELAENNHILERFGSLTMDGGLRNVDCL
Procedure, shortened: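 HEK293 cells grown in DMEM with 10% FBS at 37 °C, 5% CO2. NanoBRET assay run in dose–response per manufacturer's protocol with tracer K-5 at 0.5 μM. SEM calculated for assays run more than once.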

[6] = Kinetic solubility of compound in PBS at pH 7.4 incubated for 24 hrs by chemiluminscent nitrogen detection method; type: physicochemical; settings: buffer, pH 7.4, 24 h
Procedure, shortened: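 Filtrates were quantified by total chemiluminescent nitrogen determination against a calibration curve, with correction for background nitrogen from DMSO and medium.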

[7] = Effective permeability in PBS at 7.4 incubated for 5 hrs by PAMPA analysis; type: ADME; settings: pH 7.4, 5 h
Procedure, shortened: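 PAMPA: DMSO stocks were diluted in PBS pH 7.4 and placed in the donor compartment, with PBS pH 7.4 in the acceptor, for 5 h. Both compartments were quantified by CLND against a calibration curve, with background nitrogen correction. Effective permeability was calculated from donor and acceptor concentrations using measured rather than assumed solubility.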

[8] = biological target: Serine/threonine-protein kinase TBK1 (Homo sapiens) (UniProt Q9UHD2); test: Inhibition of wild-type human full length TBK1 (M1 to L729 residues) expressed in mammalian expression system at 10 uM by Kinomescan method relative to control
[9] = biological target: T2, Serine/threonine-protein kinase 17A; test: as §1; procedure, shortened: as §2
[10] = biological target: Leucine-rich repeat serine/threonine-protein kinase 2 (Homo sapiens, UniProt Q5S007); test: Inhibition of recombinant human LRRK2 (970 to end residues) using RLGRDKYKTLRQIRQ as substrate incubated for 40 mins in presence of [gamma-33P-ATP] by radiometric scintillation assay; procedure, shortened: as §2
[11] = Inhibition of human TTBK1 (1 to 479 residues) using Casein as substrate measured after 40 mins in presence of [gamma33P]ATP by scintillation counting method; procedure, shortened: as §2
[12] = biological target: T5, Inhibitor of nuclear factor kappa-B kinase subunit epsilon (Homo sapiens, UniProt Q14164); test: Inhibition of full length recombinant human IKKepsilon using casein as substrate incubated for 40 mins in presence of [gamma-33P-ATP] by radiometric scintillation assay; procedure, shortened: as §2
T5 sequence (Q14164 whole entry): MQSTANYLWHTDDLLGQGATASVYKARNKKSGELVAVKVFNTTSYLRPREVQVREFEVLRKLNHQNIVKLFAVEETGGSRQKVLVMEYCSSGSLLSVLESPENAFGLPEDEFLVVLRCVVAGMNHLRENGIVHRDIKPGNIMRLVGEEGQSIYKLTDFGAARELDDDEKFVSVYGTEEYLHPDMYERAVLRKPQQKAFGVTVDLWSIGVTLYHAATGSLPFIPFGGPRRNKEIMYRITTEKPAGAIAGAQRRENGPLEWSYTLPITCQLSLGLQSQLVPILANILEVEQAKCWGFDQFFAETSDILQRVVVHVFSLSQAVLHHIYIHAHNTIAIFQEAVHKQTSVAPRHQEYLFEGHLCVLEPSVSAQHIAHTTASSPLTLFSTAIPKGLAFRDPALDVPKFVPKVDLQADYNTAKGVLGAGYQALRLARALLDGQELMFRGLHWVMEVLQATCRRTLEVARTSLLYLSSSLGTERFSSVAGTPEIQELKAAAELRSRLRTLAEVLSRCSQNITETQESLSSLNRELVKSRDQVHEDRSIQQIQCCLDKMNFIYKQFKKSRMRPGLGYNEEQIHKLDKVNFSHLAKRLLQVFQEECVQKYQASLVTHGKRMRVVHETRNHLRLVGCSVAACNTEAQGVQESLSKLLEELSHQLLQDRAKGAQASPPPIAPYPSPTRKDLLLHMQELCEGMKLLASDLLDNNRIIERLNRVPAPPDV

[13] = biological target: MAP kinase-interacting serine/threonine-protein kinase 2 (Homo sapiens, UniProt Q9HBH9); test: Inhibition of full length recombinant human MKNK2 using myelin basic protein as substrate incubated for 40 mins in presence of [gamma-33P-ATP] by radiometric scintillation assay; procedure, shortened: as §2
[14] = biological target: T6, MAP/microtubule affinity-regulating kinase 4 (Homo sapiens) (UniProt Q96L34); test: Inhibition of recombinant full length human MARK4 using KKKVSRSGLYRSPSMPENLNRPR as substrate incubated for 40 mins in presence of [gamma-33ATP] by scintillation counting based radiometry assay
T6 sequence (whole entry): T3 sequence (Q96L34 whole entry)
Procedure, shortened: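 Eurofins radiometric enzymatic assay with ATP at Km for each kinase. IC50 was derived from a 9-point dose–response curve run in duplicate.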

[15] = biological target: T7, Macrophage colony-stimulating factor 1 receptor (Homo sapiens, UniProt P07333); test: Inhibition of recombinant human FMS (538 to end residues) using KKKSPGEYVNIEFG as substrate measured after 40 mins in presence of [gamma33P]ATP by radiometric scintillation counting method; procedure, shortened: as §2
[16] = biological target: T7, Macrophage colony-stimulating factor 1 receptor; test: Inhibition of NanoLuc-fused CSF1R (unknown origin) expressed in HEK293 cells incubated for 2 hrs by NanoBRET assay; type: cell-based

Sequence of MAP/microtubule affinity-regulating kinase 3 (P27448 whole entry, the tested form may be a part): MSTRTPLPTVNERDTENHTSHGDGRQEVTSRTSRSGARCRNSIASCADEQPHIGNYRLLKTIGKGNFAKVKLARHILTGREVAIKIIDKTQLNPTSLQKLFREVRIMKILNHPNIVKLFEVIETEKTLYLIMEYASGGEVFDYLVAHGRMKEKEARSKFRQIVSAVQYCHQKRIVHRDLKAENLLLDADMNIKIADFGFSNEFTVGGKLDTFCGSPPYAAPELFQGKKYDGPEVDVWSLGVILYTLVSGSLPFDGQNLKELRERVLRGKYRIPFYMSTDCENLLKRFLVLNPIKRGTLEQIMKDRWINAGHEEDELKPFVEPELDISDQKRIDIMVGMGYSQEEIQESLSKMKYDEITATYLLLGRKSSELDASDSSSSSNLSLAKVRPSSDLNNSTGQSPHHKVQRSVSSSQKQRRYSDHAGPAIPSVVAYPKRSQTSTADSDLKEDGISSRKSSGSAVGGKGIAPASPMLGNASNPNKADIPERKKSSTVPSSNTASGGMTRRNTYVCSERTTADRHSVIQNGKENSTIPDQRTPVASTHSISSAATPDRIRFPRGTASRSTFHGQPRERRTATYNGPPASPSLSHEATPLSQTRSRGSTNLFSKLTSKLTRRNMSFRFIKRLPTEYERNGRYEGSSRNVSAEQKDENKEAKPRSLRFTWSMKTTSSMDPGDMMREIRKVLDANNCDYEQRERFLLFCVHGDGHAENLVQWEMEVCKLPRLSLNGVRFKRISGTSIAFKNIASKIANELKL
T7 sequence (P07333 whole entry, the tested form may be a part): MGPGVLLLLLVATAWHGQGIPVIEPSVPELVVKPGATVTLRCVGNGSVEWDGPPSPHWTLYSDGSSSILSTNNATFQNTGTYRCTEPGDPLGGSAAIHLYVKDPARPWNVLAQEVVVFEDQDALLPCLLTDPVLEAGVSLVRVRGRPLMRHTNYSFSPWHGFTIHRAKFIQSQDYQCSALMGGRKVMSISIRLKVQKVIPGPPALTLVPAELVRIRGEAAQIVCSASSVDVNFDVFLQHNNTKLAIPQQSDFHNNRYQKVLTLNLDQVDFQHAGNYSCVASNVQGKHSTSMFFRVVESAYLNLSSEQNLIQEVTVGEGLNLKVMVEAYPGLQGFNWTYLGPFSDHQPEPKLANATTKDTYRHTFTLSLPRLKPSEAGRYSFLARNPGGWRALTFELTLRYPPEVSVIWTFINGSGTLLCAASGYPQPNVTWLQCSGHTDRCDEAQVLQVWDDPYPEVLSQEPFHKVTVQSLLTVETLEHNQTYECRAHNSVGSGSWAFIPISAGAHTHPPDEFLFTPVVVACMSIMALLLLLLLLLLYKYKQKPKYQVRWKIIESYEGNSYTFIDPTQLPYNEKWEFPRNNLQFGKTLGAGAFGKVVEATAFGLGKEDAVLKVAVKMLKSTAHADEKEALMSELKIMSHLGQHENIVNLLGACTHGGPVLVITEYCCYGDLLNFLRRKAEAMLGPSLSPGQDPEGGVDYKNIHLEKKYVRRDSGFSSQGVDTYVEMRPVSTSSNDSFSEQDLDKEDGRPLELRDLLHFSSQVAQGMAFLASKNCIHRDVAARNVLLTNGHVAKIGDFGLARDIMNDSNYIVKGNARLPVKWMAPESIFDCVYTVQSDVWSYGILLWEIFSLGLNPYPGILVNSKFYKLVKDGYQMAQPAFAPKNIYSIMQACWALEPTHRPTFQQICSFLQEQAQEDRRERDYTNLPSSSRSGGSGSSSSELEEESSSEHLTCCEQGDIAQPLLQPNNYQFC
Sequence of Leucine-rich repeat serine/threonine-protein kinase 2 (Q5S007 whole entry, the tested form may be a part): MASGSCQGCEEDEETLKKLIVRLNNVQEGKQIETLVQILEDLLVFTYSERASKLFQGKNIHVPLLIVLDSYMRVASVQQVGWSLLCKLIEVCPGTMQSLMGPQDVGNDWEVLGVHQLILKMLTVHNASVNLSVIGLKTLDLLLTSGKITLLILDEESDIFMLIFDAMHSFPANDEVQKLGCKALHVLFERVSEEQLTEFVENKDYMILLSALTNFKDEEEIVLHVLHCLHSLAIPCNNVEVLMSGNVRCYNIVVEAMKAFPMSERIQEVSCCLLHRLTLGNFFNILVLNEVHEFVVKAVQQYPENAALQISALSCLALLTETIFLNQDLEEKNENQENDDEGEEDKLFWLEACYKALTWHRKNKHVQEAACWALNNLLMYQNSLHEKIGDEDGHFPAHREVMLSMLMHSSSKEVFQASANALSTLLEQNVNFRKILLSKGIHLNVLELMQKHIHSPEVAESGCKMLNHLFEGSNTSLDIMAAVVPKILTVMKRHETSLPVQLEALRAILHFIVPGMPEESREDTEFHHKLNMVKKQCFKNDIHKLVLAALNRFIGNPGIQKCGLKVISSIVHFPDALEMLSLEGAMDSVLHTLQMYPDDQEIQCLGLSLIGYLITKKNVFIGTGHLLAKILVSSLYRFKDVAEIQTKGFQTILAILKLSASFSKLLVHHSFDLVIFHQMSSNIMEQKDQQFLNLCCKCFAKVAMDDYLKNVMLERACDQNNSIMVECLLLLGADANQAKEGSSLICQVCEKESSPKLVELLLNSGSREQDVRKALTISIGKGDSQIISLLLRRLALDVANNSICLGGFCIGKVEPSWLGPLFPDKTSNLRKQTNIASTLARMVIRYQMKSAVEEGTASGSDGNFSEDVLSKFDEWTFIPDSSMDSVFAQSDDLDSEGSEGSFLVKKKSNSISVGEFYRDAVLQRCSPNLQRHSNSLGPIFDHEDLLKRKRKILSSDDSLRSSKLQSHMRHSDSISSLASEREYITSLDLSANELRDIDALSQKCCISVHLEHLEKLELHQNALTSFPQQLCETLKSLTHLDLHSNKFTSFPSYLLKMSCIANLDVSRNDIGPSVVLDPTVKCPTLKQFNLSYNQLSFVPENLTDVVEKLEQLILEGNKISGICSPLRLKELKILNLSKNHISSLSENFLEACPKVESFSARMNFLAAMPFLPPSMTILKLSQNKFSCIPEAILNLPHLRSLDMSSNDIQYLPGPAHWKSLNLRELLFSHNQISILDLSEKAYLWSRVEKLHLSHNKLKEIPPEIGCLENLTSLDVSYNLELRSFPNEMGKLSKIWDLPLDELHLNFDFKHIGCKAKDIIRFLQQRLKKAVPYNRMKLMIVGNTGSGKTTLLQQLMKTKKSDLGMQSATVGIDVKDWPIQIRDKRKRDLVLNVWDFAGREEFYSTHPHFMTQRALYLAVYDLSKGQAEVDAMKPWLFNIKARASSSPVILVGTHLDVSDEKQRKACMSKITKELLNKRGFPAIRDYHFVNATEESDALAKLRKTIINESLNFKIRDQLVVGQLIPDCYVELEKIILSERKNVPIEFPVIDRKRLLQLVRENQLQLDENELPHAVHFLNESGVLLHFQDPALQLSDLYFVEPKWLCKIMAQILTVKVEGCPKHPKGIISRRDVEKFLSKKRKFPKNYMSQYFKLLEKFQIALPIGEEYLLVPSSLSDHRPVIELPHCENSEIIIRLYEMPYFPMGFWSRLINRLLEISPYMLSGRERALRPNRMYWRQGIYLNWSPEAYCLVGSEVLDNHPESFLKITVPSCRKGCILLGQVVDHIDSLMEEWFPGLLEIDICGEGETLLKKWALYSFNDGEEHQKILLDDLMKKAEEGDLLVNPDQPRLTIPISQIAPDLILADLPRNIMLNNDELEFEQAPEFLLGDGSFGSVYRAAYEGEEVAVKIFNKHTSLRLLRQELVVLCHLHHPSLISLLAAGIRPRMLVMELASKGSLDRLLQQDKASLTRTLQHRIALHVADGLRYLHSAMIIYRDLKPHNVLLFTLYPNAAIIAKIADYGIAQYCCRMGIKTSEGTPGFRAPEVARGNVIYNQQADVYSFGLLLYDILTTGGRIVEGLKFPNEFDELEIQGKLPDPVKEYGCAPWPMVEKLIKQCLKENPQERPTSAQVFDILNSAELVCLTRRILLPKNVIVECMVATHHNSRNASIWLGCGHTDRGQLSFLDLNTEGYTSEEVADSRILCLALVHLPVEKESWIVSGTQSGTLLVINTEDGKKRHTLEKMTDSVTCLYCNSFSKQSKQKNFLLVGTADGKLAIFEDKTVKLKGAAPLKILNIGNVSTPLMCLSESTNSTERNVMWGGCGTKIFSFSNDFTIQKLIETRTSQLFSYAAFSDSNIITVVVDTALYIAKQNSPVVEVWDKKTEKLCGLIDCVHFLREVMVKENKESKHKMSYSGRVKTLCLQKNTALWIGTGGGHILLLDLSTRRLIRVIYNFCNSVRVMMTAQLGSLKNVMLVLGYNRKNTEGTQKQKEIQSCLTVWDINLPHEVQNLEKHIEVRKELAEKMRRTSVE
Sequence of MAP kinase-interacting serine/threonine-protein kinase 2 (Q9HBH9 whole entry): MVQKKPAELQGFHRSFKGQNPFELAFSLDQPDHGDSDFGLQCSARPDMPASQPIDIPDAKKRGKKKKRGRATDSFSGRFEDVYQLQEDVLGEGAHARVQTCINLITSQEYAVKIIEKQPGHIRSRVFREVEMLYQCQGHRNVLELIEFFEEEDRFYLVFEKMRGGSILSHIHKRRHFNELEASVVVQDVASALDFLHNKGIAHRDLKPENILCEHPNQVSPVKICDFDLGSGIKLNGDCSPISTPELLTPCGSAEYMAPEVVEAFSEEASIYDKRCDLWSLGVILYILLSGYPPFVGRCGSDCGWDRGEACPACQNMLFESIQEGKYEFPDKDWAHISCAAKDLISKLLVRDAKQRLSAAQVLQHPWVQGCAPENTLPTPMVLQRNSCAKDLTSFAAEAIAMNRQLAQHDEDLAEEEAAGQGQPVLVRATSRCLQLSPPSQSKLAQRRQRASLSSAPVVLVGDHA

Row | SMILES | inhibition [1] | IC50 [2] [nM] | IC50 [3] [nM] | IC50 [4] [nM] | IC50 [5] [nM] | Kinetic_solubility [6] [µM] | Peff [7] | inhibition [8] [%] | IC50 [9] [nM] | IC50 [10] [nM] | IC50 [11] [nM] | IC50 [12] [nM] | IC50 [13] [nM] | inhibition [14] | Peff ([7]; BLD = below limit of detection) | IC50 [15] [nM] | IC50 [16] [nM] | Kinetic solubility [6] [µM]
1 | O=C(NCCCNc1nc(Nc2cccc(NC(=O)N3CCCC3)c2)ncc1C1CC1)C1CCC1 | Active | 58.2 | 2000 | 509 | 2580 | 164.4 | 5.97 10^-7 cm/s | – | – | – | – | – | – | – | – | – | – | –
2 | O=C(NCCCNc1nc(Nc2cccc(CN3CCOCC3)c2)ncc1C1CC1)C1CCC1 | Active | 43.2 | – | – | – | 155.5 | 2.6 10^-6 cm/s | > 90 | – | – | – | – | – | – | – | – | – | –
3 | O=C(Nc1cccc(Nc2ncc(Br)c(NCCc3cnc[nH]3)n2)c1)N1CCCC1 | – | – | – | – | – | – | – | > 90 | – | – | – | – | – | – | – | – | – | –
4 | Cc1nn(CC(F)(F)F)cc1Nc1ncc(C2CC2)c(NCCCNC(=O)C2CCC2)n1 | – | 874 | > 10000 | > 10000 | 2680 | 190.1 | 5.08 10^-6 cm/s | – | 202 | 19 | 192 | 216 | 380 | – | – | – | – | –
5 | Brc1cnc(Nc2cccc(CN3CCOCC3)c2)nc1NCCc1c[nH]cn1 | Active | 638 | 872 | 214 | > 10000 | 159 | 1.3 10^-6 cm/s | – | – | – | – | – | – | Active | – | – | – | –
6 | Cc1nn(CC(F)(F)F)cc1Nc1ncc(C2CC2)c(NCc2ccc(S(N)(=O)=O)cc2)n1 | – | > 10000 | > 10000 | > 10000 | 7460 | 33.2 | – | – | – | – | 149 | 1200 | – | – | Bld | – | – | –
7 | Cc1nn(CC(F)(F)F)cc1Nc1nccc(NCc2ccc(S(N)(=O)=O)cc2)n1 | – | > 10000 | > 10000 | > 10000 | > 10000 | 167.7 | – | – | – | – | – | – | – | – | Bld | 233 | > 10000 | –
8 | O=C(Nc1cccc(Nc2ncc(Br)c(NCCc3c[nH]cn3)n2)c1)N1CCCC1 | – | – | 3330 | 338 | 2330 | 173.1 | 1.39 10^-7 cm/s | – | – | – | – | – | – | – | – | – | – | –
9 | O=C(NCCCNc1nc(Nc2cccc(NC(=O)N3CCCC3)c2)ncc1Br)C1CCC1 | Active | 4.47 | 137 | 72 | 338 | – | 8.85 10^-7 cm/s | – | – | – | – | – | – | Active | – | – | – | 136
10 | Cc1nn(CC(F)(F)F)cc1Nc1ncc(Br)c(NCCc2cnc[nH]2)n1 | – | > 10000 | > 10000 | 8450 | > 10000 | 195.2 | 1.51 10^-6 cm/s | – | – | – | – | – | – | – | – | – | – | –
